T cell HTS: modulators of CD8 T cell-vesicle binding, primary screen, mouse 2C CD8+ T cells, flow cytometry; 2C CD8+ T cell-vesicle binding; active compounds read low; response (vesicle binding), % at 7 µM; hit rate 0.068% among 330,000;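 active = response, share of CD8 T cells binding vesicles, and their 90th percentile fluorescence all below set limits, cut at about 80% in these data, passing the limit was not always enough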;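 note: values below 100% mean blocked vesicle binding to the CD8+ T cells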
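Material: 2C TCR transgenic mouse naive CD8+ T cells, MACS-purified. Also added: QL9-charged Drosophila Ld/ICAM-1/B7-1 vesicles. Timing: binding 1.5 h at 37 °C. Measured by: high-throughput flow cytometry with anti-B7-1 and anti-CD8 staining. Read-out: percent CD8+ FL2 mean versus row control. Controls: Unloaded micro-vesicles (low), QL9 vesicles with 0.7% DMSO (high).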
MCL1-BIM inh: inhibitors of MCL1 binding to BIM-BH3, primary screen, biochemical, fluorescence polarization; GST-MCL1 / FITC-Bim-BH3 fluorescence polarization; inhibition, % at 10.9 µM; hit rate 0.68% among 320,000; AID 2057, 2009;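 active = inhibition above the mean inhibition of all tested compounds plus 3 SD, set per campaign, cut at about 40% in these data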;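 note: 0% = DMSO wells and 100% = unlabeled Bim-BH3 peptide control; higher means more loss of mP so more displacement of Bim peptide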
Target sequence (Q07820 whole entry, looked up): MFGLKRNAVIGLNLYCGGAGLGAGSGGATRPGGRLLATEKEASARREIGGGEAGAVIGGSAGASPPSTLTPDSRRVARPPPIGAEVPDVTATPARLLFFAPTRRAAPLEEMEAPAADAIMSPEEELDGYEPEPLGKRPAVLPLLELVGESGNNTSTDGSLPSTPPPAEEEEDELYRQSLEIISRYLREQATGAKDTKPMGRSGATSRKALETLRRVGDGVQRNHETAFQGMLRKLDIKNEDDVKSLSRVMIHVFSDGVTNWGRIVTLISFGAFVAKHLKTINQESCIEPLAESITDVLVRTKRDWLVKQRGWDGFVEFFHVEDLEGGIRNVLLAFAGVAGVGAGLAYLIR
Mcl1 Bid PPI: Mcl-1/Bid binding inhibitors, primary screen, biochemical, TR-FRET, 1536-well; Induced myeloid leukemia cell differentiation protein Mcl-1 (Homo sapiens), Q07820; TR-FRET Mcl-1/Bid-Dy647 peptide binding; inhibition, % at 21.7 µM; hit rate 0.97% among 220,000; AID 1021, 2008;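 active = compounds that cut the binding signal by more than half at the single screening dose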;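 note: His-tagged Mcl-1 with europium anti-His antibody binding Bid BH3 peptide; 0% = Mcl-1 plus peptide wells and 100% = peptide-only wells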
DSG3 Ab inh: inhibitors of pemphigus antibody binding to DSG3, primary screen, biochemical, bead-based, flow cytometry, scFv-GFP; Desmoglein-3 (Homo sapiens), P32926; DSG3-coupled beads, scFv-anti-DSG3-GFP binding; active compounds read low; binding (percent of control), % at 10 µM; hit rate 0.48% among 310,000; AID 588358, 2011;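 active = binding more than 3 SD below its plate's average and above zero; inconclusive = below that plate limit but binding exactly zero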;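 note: hits lower antibody fragment binding to DSG3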
Mcl1-Noxa inh: Mcl-1/Noxa binding inhibitors, primary screen, biochemical, TR-FRET, 1536-well. TR-FRET Mcl-1/Noxa peptide binding, 2 h. inhibition, % at 21.7 µM. hit rate 1.5% among 220,000. AID 1022, 2008;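 active = compounds that cut the protein-peptide binding signal by more than 50% relative to plate controls in a single-dose test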;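 note: His-tagged Mcl-1 with rhodamine Noxa BH3 peptide and terbium anti-His antibody; 0% = Mcl-1 plus Noxa peptide wells and 100% = peptide-only wells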
Mcl-1 Bim block: inhibitors of Bim peptide binding to Mcl-1, primary screen, biochemical, bead-based flow cytometry, multiplex; Induced myeloid leukemia cell differentiation protein Mcl-1 (Homo sapiens), Q07820; inhibition, % at 10 µM; hit rate 0.1% among 190,000; Bim peptide-Mcl-1 binding; AID 1009, 2008; in the data active = inhibition above about 40%;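 note: 0% = no compound tracer wells and 100% = peptide blocker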
The depositor's hits bear a star; i = inactive; ? = inconclusive; nt = not tested or not shown. This is a sample that favours compounds with a hit; in the whole collection about 2.3% have one here.

SMILES	T cell HTS	MCL1-BIM inh	Mcl1 Bid PPI	DSG3 Ab inh	Mcl1-Noxa inh	Mcl-1 Bim block
COc1ccc(-c2cc(C(=O)N/N=C/c3ccc4c(c3)OCO4)c3ccccc3n2)c(OC)c1	608.8	-9.8	-9.1	77.0*	-1.6	2.0
Cc1ccc(S(=O)(=O)N(C)CC(=O)O/N=C(\N)c2ccc([N+](=O)[O-])cc2)cc1	346.5	4.8	0.5	nt	-4.5	-3.0
CCc1ccc[n+](-c2[nH]c(=O)sc2/C=N/N=C(\N)[O-])c1	374.7	-0.2	-29.4	102.2	12.7	nt
COc1ccc(CN2CCN(S(=O)(=O)c3ccc(NC(C)=O)cc3)CC2)cc1	100.2	-2.0	44.5	94.7	11.7	nt
O=C1NNC(c2ccccc2)=N/C1=C\c1ccco1	97.9	25.4	30.5	95.7	65.0*	nt
CC1=CCC(C(=O)O)(C(=O)N/N=C/c2cccs2)C(c2ccc([N+](=O)[O-])cc2)C1 (stereo not given)	186.5	15.4	5.5	32.9*	9.6	2.0
O=C(Nc1ccccc1N1CCOCC1)c1cccc(Oc2ccccc2)c1	292.4	-5.5	nt	102.9	nt	nt
O=C(Nc1ccc(F)cc1)Nc1ccc(Oc2ncnc3cc(Cl)ccc23)nc1	348.7	2.9	91.9*	nt	-19.4	nt
O=[N+]([O-])c1cc([N+](=O)[O-])c2c(=Nc3ccccc3)n(-c3ccccc3)n(O)c2c1	379.0	7.9	-28.4	95.4	62.5*	11.0
CN1CCc2c(sc(/N=C/c3cccs3)c2C(N)=O)C1	592.8	27.1	-15.2	101.7	27.7	-1.0
CCOc1ccc(C=Nc2cccc3ncccc23)cc1	467.4	8.6	-41.9	104.6	24.5	0.0
O=C(/C=C/c1cccc([N+](=O)[O-])c1)N1CCOCC1	662.5	3.4	-16.1	105.2	-0.9	-4.0
CSc1nc(C=Nc2ccccc2Cl)c(O)n1Cc1cccc(Cl)c1	290.5	0.8	15.7	109.9	23.3	nt
O=C(N/N=C/c1ccc(O)c(Br)c1)c1cc2c(ccc3ccccc32)o1	267.3	nt	nt	77.5*	nt	nt
COCCCn1c(=N)c(C(N)=S)cc2c(=O)n3cccc(C)c3nc21	138.6	27.4	nt	91.4	nt	nt
COc1ccc(NC(=O)N(C)C[C@H]2OCCCC[C@H](C)Oc3ccc(NC(=O)Nc4ccc5c(c4)OCO5)cc3C(=O)N([C@@H](C)CO)C[C@@H]2C)cc1	nt	nt	nt	102.4	nt	nt
O=C(Cc1ccccc1[N+](=O)[O-])Nc1ccc(S(=O)(=O)N2CCCC2)cc1	319.3	8.3	nt	nt	nt	nt
CCCOc1ccc(N2C(=O)CC(N(C(=O)c3ccco3)c3ccc(OCCC)cc3)C2=O)cc1 (stereo not given)	0.0*	2.1	-8.3	86.3	-8.6	-2.0
CCOC(=O)C1=CN(Cc2cccc(F)c2)S(=O)(=O)N(C)C1c1ccc2ccccc2c1 (stereo not given)	nt	nt	nt	96.0	nt	nt
Cc1ccc(C2C(C#N)=C(N)SC(N)=C2C#N)cc1	nt	nt	-25.8	nt	nt	-5.0
F[B-](F)(F)c1cncc2ccccc12	nt	nt	nt	124.1	nt	nt
CCc1nn(CC(=O)NCCc2ccc(S(N)(=O)=O)cc2)c(=O)c2cc3sccc3n12	411.5	0.5	nt	82.5*	nt	nt
CC1(C(=O)N(CC(=O)NC2CCCC2)Cc2ccco2)CC(=O)N=C2C=CC=CN21 (stereo not given)	333.9	15.8	-22.4	101.5	-6.4	41.0*
O=C(/C=C/c1ccc(Cl)cc1Cl)c1ccc[nH]1	297.8	7.0	-8.3	104.1	17.5	0.0
CC(=O)Nc1cccc(C(=O)OCc2csc(CC(=O)Nc3ccccc3C)n2)c1	426.4	-11.4	nt	99.6	nt	nt
SMILES	T cell HTS	MCL1-BIM inh	Mcl1 Bid PPI	DSG3 Ab inh	Mcl1-Noxa inh	Mcl-1 Bim block
CSc1nc(Cl)c(Br)c(Nc2c[nH]c(=O)[nH]c2=O)n1	nt	nt	nt	88.6	nt	nt
CC1CCN(S(=O)(=O)c2ccc(N=NC3=C(O)CC(C)(C)CC3=O)cc2)CC1	305.4	9.6	-10.1	7.6*	-7.8	-4.0
CCOC(=O)c1ccccc1NC(=O)c1nc2nccc(C)n2n1	697.6	-3.4	78.9*	101.3	9.3	-1.0
CCS(=O)(=O)c1ccc(O)c(NC(=O)c2ccc(S(=O)(=O)N3CCCCCC3)cc2)c1	110.9	nt	nt	96.0	nt	nt
CNc1c(N)n(Cc2ccccc2)c(=O)[nH]c1=O	155.7	43.0*	-84.2	nt	-22.0	0.0
COc1ccc(NCc2ccc([N+](=O)[O-])s2)c(OC)c1	671.3	0.8	11.9	94.7	53.0*	-1.0
O=C(O)c1ccccc1NSc1ccccc1[N+](=O)[O-]	242.5	20.1	2.3	84.1	21.9	51.0*
CCSc1nnc(SCC(=O)Nc2cc(C)on2)s1	254.3	nt	nt	nt	nt	nt
OCC1CCCN(c2nc(CN3CCCCC3)nc3scc(-c4ccccc4)c23)C1 (stereo not given)	288.4	9.6	97.5*	112.2	0.7	-2.0
O=C(Cn1c(=O)n(-c2ccccc2)c(=O)c2sccc21)N1CCCC1	85.7	-2.2	5.8	105.3	104.5*	0.0
COC(=O)c1[nH]c2ccc(Cl)cc2c1NC(=O)Oc1ccccc1	150.4	-0.1	-44.7	103.8	50.8*	-6.0
CCOC(=O)Cc1nnc(Nc2cccc(C)c2)c2ccccc12	181.8	-0.7	64.5*	74.2	-26.1	-5.0
CC(C)(C)N=C1NN=C(c2cc3ccccc3o2)CS1	427.0	15.3	-10.9	93.8	71.3*	-4.0
CC1CCCCN1CC(=O)Nc1ccc(Oc2ccccc2)cc1 (stereo not given)	204.0	7.5	3.5	128.0	23.6	0.0
CN(C(=O)c1ccc(C#N)cc1)c1nnc(-c2cnccn2)s1	137.6	1.4	85.5*	98.0	38.2	nt
COc1cc(C(=O)NC2(C(F)(F)F)NC(=O)N(CCCc3ccccc3)C2=O)cc(OC)c1OC (stereo not given)	156.6	3.1	63.8*	111.0	-2.7	-2.0
CC(C)C1=Nc2cccc3cccc(c23)N1	599.4	14.9	-71.0	113.6	52.6*	-6.0
O=c1c2cc(N3CCOCC3)ccc2[nH]c(=S)n1Cc1ccc(Cl)cc1	449.0	6.7	4.6	91.1	19.5	-10.0
COc1cc(NS(=O)(=O)c2ccc(NC(=S)NC(=O)/C=C/c3ccc(OC)c(OC)c3)cc2)ncn1	nt	-5.8	-74.4	100.4	59.1*	-4.0
CCN(C(=O)CSc1nnc(-c2cccc(Cl)c2)n1N)c1c(N)n(Cc2ccccc2)c(=O)[nH]c1=O	nt	nt	nt	109.0	nt	nt
CC1CCc2c(sc(Nc3nc4c(F)cccc4s3)c2C(N)=O)C1 (stereo not given)	521.9	-61.2	42.5	nt	101.3*	-3.0
COc1ccc(Cl)cc1-n1c(C)cc(C(=O)O)c1C	224.6	-10.6	-73.4	109.1	-0.1	-170.0

Assay outcomes (PubChem)
